Experimental data published in ChEMBL document CHEMBL1122284, “Aromatic retinoic acid analogues. 2. Synthesis and pharmacological activity” (1983).

What was measured:
[1] = tested on: Cricetinae gen. sp.; experiment: Total cultures(0) versus active(6) at 10e-11 M conc. in hamster tracheal organ culture assay (TOC); assay type: functional, Trachea
In short: (§1)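 Tracheas from Syrian golden hamsters kept on a vitamin A deficient diet from birth to 30–32 days old. Cultured serum-free (CMRL 1066 with insulin, hydrocortisone, glutamine, antibiotics), one explant per dish, 50% O2/45% N2/5% CO2, 36 °C, rocked. 3 days without retinoid, then 7 days with retinoid, medium renewed three times. Histology on day 10. Active means keratin/keratohyaline granules absent. Usually duplicate, 6–7 tracheas per concentration.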

[2] = tested on: Cricetinae gen. sp.; experiment: Total cultures(12) versus active(12) at 10e-9 M conc. in hamster tracheal organ culture assay (TOC); assay type: functional, Trachea; in short: as §1
[3] = tested on: Cricetinae gen. sp.; experiment: Total cultures(3) versus active(11) at 10e-10 M conc. in hamster tracheal organ culture assay (TOC); assay type: functional, Trachea; in short: as §1
[4] = tested on: Cricetinae gen. sp.; experiment: ED50 of retinoid required to effect reversal of keratinization; assay type: functional; in short: as §1
[5] = tested on: Cricetinae gen. sp.; experiment: Total cultures(6) versus active(6) at 10e-8 M conc. in hamster tracheal organ culture assay (TOC); assay type: functional, Trachea; in short: as §1
[6] = tested on: Cricetinae gen. sp.; experiment: Relative potency with respect to retinoic acid in hamster tracheal organ culture assay (TOC); assay type: functional, Cricetulus griseus, Trachea
[7] = molecular target: T1, Ornithine decarboxylase (Mus musculus) (UniProt P00860); experiment: Percent inhibition of the induction of ornithine decarboxylase at 1.7 nmol in mouse dorsal epidermis (ODC assay); assay type: functional
T1 sequence (whole entry): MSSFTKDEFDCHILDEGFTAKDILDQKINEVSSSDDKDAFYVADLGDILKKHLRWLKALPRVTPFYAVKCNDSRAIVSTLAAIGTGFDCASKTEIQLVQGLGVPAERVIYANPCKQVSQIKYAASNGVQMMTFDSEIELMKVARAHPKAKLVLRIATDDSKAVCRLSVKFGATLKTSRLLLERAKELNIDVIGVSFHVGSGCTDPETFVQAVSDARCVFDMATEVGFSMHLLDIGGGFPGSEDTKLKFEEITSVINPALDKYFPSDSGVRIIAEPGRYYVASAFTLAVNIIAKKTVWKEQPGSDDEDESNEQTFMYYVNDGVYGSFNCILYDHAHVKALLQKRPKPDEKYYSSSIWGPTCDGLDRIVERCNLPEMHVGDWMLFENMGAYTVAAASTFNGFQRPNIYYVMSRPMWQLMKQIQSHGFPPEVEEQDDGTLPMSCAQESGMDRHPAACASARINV

[8] = molecular target: T1, Ornithine decarboxylase (Mus musculus); experiment: Percent inhibition of the induction of ornithine decarboxylase at 17 nmol dose in mouse dorsal epidermis (ODC assay); assay type: functional
[9] = tested on: Cricetinae gen. sp.; experiment: Total cultures (14) versus active (4) at 10e-10 M conc. in hamster tracheal organ culture assay (TOC); assay type: functional, Trachea; in short: as §1
[10] = tested on: Cricetinae gen. sp.; experiment: Total cultures (14) versus active (8) at 10e-9 M conc. in hamster tracheal organ culture assay (TOC); assay type: functional, Trachea; in short: as §1
[11] = tested on: Cricetinae gen. sp.; experiment: Total cultures(7) versus active (7) at 10e-8 M conc. in hamster tracheal organ culture assay (TOC); assay type: functional, Trachea; in short: as §1
[12] = tested on: Cricetinae gen. sp.; experiment: Total cultures(0) versus active(12)at 10e-10 M conc. in hamster tracheal organ culture assay (TOC); assay type: functional, Trachea; in short: as §1
[13] = tested on: Cricetinae gen. sp.; experiment: Total cultures(1) versus active (13)at 10e-9 M conc. in hamster tracheal organ culture assay (TOC); assay type: functional, Trachea; in short: as §1
[14] = tested on: Cricetinae gen. sp.; experiment: Total cultures(2) versus active(12) at 10e-8 M conc. in hamster tracheal organ culture assay (TOC); assay type: functional, Trachea; in short: as §1
[15] = molecular target: T1, Ornithine decarboxylase (Mus musculus); experiment: Percent inhibition of the induction of ornithine decarboxylase in mouse dorsal epidermis (ODC assay); assay type: functional
[16] = tested on: Cricetinae gen. sp.; experiment: Total cultures(11) versus active (5) at 10e-8 M conc. in hamster tracheal organ culture assay (TOC); assay type: functional, Trachea; in short: as §1
[17] = tested on: Cricetinae gen. sp.; experiment: Total cultures(13) versus active (5) at 10e-9 M conc. in hamster tracheal organ culture assay (TOC); assay type: functional, Trachea; in short: as §1
[18] = tested on: Cricetinae gen. sp.; experiment: Total cultures (13) versus active (4) at 10e-10 M conc. in hamster tracheal organ culture assay (TOC); assay type: functional, Trachea; in short: as §1
[19] = tested on: Cricetinae gen. sp.; experiment: Total cultures(6) versus active (1) at 10e-11 M conc. in hamster tracheal organ culture assay (TOC); assay type: functional, Trachea; in short: as §1
[20] = tested on: Cricetinae gen. sp.; experiment: Total cultures(6) versus active (3) at 10e-10 M conc. in hamster tracheal organ culture assay (TOC); assay type: functional, Trachea; in short: as §1
[21] = tested on: Cricetinae gen. sp.; experiment: Total cultures(6) versus active (5) at 10e-9 M conc. in hamster tracheal organ culture assay (TOC); assay type: functional, Trachea; in short: as §1
[22] = tested on: Cricetinae gen. sp.; experiment: Total cultures(12) versus active(13) at 10e-9 M conc. in hamster tracheal organ culture assay (TOC); assay type: functional, Trachea; in short: as §1
[23] = tested on: Cricetinae gen. sp.; experiment: Total cultures(13) versus active(13) at 10e-8 M conc. in hamster tracheal organ culture assay (TOC); assay type: functional, Trachea; in short: as §1
[24] = tested on: Cricetinae gen. sp.; experiment: Total cultures(5) versus active(13) at 10e-10 M conc. in hamster tracheal organ culture assay (TOC); assay type: functional, Trachea; in short: as §1
[25] = tested on: Cricetinae gen. sp.; experiment: Total cultures(13) versus active (11) at 10e-8 M conc. in hamster tracheal organ culture assay (TOC); assay type: functional, Trachea; in short: as §1
[26] = tested on: Cricetinae gen. sp.; experiment: Total cultures(14) versus active (5) at 10e-10 M conc. in hamster tracheal organ culture assay (TOC); assay type: functional, Trachea; in short: as §1
[27] = tested on: Cricetinae gen. sp.; experiment: Total cultures(14) versus active (6) at 10e-9 M conc. in hamster tracheal organ culture assay (TOC); assay type: functional, Trachea; in short: as §1
[28] = tested on: Cricetinae gen. sp.; experiment: Total cultures(11) versus active(13) at 10e-9 M conc. in hamster tracheal organ culture assay (TOC); assay type: functional, Trachea; in short: as §1
[29] = tested on: Cricetinae gen. sp.; experiment: Total cultures (1)versus active(6) at 10e-11 M conc. in hamster tracheal organ culture assay (TOC); assay type: functional, Trachea; in short: as §1
[30] = tested on: Cricetinae gen. sp.; experiment: Total cultures(9) versus active(14) at 10e-10 M conc. in hamster tracheal organ culture assay (TOC); assay type: functional, Trachea; in short: as §1

SMILES	ED50 [4]	Relative activity [6]	inhibition of control [7]	inhibition of control [8]	also measured
CC1=C(/C=C/C(C)=C/c2ccc(C(=O)O)cc2F)C(C)(C)CCC1	6 pM	5	37%	78%	Active/total cultures [1]: 0%; Active/total cultures [2]: 100%; Active/total cultures [3]: 27%; Active/total cultures [5]: 100%
CCOC(=O)c1ccc(/C=C(C)/C=C/C2=C(C)CCCC2(C)C)cn1	8 pM	0.4	29%	60%	Active/total cultures [9]: 29%; Active/total cultures [10]: 57%; Active/total cultures [11]: 100%
CCOC(=O)c1ccc(/C(F)=C(C)\C=C\C2=C(C)CCCC2(C)C)cc1	20 pM	<0.1		16%	Active/total cultures [12]: 0%; Active/total cultures [13]: 8%; Active/total cultures [14]: 17%; inhibition of control [15]: 5%
CC1=C(/C=C/C(C)=C/c2ccc(C(=O)O)o2)C(C)(C)CCC1	20 pM	<<0.1	7%	5%	Active/total cultures [16]: 45%; Active/total cultures [17]: 38%; Active/total cultures [18]: 31%
COc1cc(C(=O)O)ccc1/C=C(C)/C=C/C1=C(C)CCCC1(C)C	10 pM	3	9%	37%	Active/total cultures [19]: 17%; Active/total cultures [20]: 50%; Active/total cultures [21]: 83%
CC1=C(/C=C/C(C)=C(\F)c2ccc(C(=O)O)cc2)C(C)(C)CCC1	20 pM	3	70%	80%	Active/total cultures [22]: 92%; Active/total cultures [23]: 100%; Active/total cultures [24]: 38%
CCOC(=O)c1ccc(/C=C(C)\C=C\C2=C(C)CCCC2(C)C)s1	20 pM	0.3	35%	76%	Active/total cultures [25]: 85%; Active/total cultures [26]: 36%; Active/total cultures [27]: 43%
CCOC(=O)c1ccc(/C=C(C)/C=C/C2=C(C)CCCC2(C)C)c(F)c1	6 pM	5	8%	46%	Active/total cultures [28]: 85%; Active/total cultures [29]: 17%; Active/total cultures [5]: 100%; Active/total cultures [30]: 64%
